Source: ChEMBL document CHEMBL1128459, “Characterization of potent and selective antagonists at postsynaptic 5-HT1A receptors in a series of N4-substituted arylpiperazines” (J Med Chem, 1995)

Legend:
[1] = test system: Rattus norvegicus; assay: Minimum effective antagonist dose administered subcutaneously; type: functional; settings: sc, read-out: MED
Outline: (§1)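 Male Wistar rats (200-220 g) had rectal temperature taken, then received the test drug sc in distilled water (1.0 mL/kg). After 30 min they got 8-OH-DPAT 0.16 mg/kg sc, and temperature was remeasured 30 min later. Change from basal was scored.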

[2] = species: Rattus norvegicus; assay: Maximum antagonist effect (% effect) expressed relative to 8-hydroxy-DPAT (100%); type: functional
Outline: (§2)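 In the rat rectal-temperature model (sc dosing, 8-OH-DPAT 0.16 mg/kg sc for antagonism), the maximal percentage of induced hypothermia (agonist) and of block of 8-OH-DPAT hypothermia (antagonist) was recorded. Each value is given with the dose at which it was reached.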

[3] = target: T1, 5-hydroxytryptamine receptor 1A (Rattus norvegicus, UniProt P19327); assay: Binding affinity at 5-hydroxytryptamine 1A receptor
T1 sequence (P19327 whole entry): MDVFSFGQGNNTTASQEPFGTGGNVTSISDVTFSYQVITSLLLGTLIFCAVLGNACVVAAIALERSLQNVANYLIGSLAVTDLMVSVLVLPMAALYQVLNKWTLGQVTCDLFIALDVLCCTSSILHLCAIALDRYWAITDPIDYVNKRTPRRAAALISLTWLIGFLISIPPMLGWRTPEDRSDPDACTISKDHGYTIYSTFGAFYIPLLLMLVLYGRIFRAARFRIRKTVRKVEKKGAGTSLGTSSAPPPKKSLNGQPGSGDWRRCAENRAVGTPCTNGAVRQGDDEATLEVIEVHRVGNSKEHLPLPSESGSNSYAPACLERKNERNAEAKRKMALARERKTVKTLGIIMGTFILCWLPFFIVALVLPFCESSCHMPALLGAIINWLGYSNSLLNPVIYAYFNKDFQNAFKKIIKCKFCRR
Outline: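 Rat hippocampal membranes (1/100 wt/vol) in 50 mM Tris pH 7.7 with 4 mM CaCl2, 0.1% ascorbic acid and pargyline. Membranes were spun at 25000g, preincubated 30 min at 37 °C and respun, then incubated with 0.4 nM [3H]-8-OH-DPAT for 30 min at 25 °C. 5-HT defined nonspecific binding, and samples were filtered on PEI-soaked GF/B. IC50 came from regression; pKi = −log[IC50/(1+[L]/Kd)].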

[4] = target: D(2) dopamine receptor (Rattus norvegicus) (UniProt P61169)
[5] = species: Rattus norvegicus; assay: Maximum agonist effect (% effect) expressed relative to 8-hydroxy-DPAT (100%); type: functional; outline: as §2
[6] = target: 5-hydroxytryptamine receptor 1B (Rattus norvegicus, UniProt P28564); assay: Binding affinity at 5-hydroxytryptamine 1B receptor
Outline: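 Rat frontal cortex membranes (1/40 wt/vol) were homogenized in 50 mM Tris pH 7.7 with pargyline, 4 mM CaCl2 and 0.1% ascorbic acid, then preincubated for 30 min at 37 °C. Labelled with 2.0 nM [3H]-5-HT, with 100 nM 8-OH-DPAT and 100 nM mesulergine masking 5-HT1A/5-HT2A sites; 5-CT defined nonspecific binding.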

[7] = test system: Rattus norvegicus; assay: Minimum effective agonist dose administered subcutaneously; type: functional; settings: sc, read-out: MED
Outline: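 Male Wistar rats (200-220 g) were given the test drug alone sc in water (1.0 mL/kg), with vehicle reinjected at 30 min. Rectal temperature change from basal was measured 60 min after the first injection. MED for hypothermia was set against vehicle by ANOVA with Dunnett's test, P < 0.05.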

[8] = Ratio of MED (agonist) to that of MED (antagonist) values.; type: functional
Outline: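 The MED for inducing hypothermia alone was divided by the MED for blocking 8-OH-DPAT (0.16 mg/kg sc) hypothermia. Both MEDs came from sc dosing in male Wistar rats and were tested against vehicle by ANOVA with Dunnett's test, P < 0.05.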

[9] = test system: Rattus norvegicus; assay: Compound after subcutaneous administration was evaluated for antagonist activity against hypothermia induced by 8-hydroxy -DPAT in rat; type: functional; settings: sc, read-out: ID50 (the source's name); outline: as §1
[10] = target: D(2) dopamine receptor (Rattus norvegicus, UniProt P61169); assay: In vitro binding affinity towards Dopamine receptor D2 in rat striatum was determined using [3H]-spiperone as radioligand; type: tissue-based
Outline: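 Rat striatal membranes (1/300 wt/vol), no preincubation, in 50 mM Tris pH 7.4 with CaCl2, ascorbic acid, 5 mM KCl, 1 mM MgCl2 and 120 mM NaCl. Ligand 0.2 nM [3H]spiperone, with 100 nM ketanserin masking 5-HT2A sites; raclopride defined nonspecific binding. Incubation 30 min at 37 °C, then filtration. pKi derived from regression-based IC50.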

5-hydroxytryptamine receptor 1B, sequence (P28564 whole entry): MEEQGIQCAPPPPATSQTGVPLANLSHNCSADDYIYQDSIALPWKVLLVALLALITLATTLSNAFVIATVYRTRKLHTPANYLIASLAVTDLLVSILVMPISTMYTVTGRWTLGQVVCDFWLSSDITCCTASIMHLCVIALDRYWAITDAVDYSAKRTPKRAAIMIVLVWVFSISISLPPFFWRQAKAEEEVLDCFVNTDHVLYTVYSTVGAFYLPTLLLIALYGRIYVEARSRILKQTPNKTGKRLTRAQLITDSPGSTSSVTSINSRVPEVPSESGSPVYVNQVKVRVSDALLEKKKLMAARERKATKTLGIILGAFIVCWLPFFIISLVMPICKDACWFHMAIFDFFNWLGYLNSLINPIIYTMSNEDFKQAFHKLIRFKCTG
D(2) dopamine receptor (Rattus norvegicus), sequence (P61169 whole entry): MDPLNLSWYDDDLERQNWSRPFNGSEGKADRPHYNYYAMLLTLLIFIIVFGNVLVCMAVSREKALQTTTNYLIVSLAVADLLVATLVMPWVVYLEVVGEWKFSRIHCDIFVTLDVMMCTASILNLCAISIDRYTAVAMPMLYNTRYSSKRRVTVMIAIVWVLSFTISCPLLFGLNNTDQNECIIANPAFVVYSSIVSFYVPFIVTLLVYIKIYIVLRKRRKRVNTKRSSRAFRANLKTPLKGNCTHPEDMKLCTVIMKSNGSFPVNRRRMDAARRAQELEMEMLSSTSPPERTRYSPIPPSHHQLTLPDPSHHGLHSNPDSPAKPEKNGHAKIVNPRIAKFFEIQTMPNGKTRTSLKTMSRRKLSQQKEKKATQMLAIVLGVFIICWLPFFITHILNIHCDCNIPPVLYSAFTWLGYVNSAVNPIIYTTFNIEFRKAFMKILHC
D(2) dopamine receptor, sequence (P61169 whole entry): as above

| Compound | minimal effective dose [1] [mg/kg] | Max effect [2] [%] | Ki [3] [nM] | ID50 [4] [mg/kg] | Max effect [5] [%] | Ki [6] [nM] | minimal effective dose [7] [mg/kg] | Ratio [8] | ED50 [9] [mg/kg] | Ki [10] [nM] |
| --- | --- | --- | --- | --- | --- | --- | --- | --- | --- | --- |
| c1ccc2c(c1)CC(CCCN1CCN(c3cccc4c3OCCO4)CC1)C2 | 0.63 | 70 | 1.26 | > 40 | 40 | 1860 | 40 | 63.5 | 0.47 | – |
| c1ccc2c(c1)CC2CCN1CCN(c2cccc3c2OCCCO3)CC1 (stereo not given) | 1.25 | 72 | 1.15 | 30 | 31 | 562 | 40 | 32 | 2.68 | – |
| c1ccc2c(c1)CCCCC2CCN1CCN(c2cccc3c2OCCO3)CC1 (stereo not given) | 5 | 96 | 6.61 | > 10 | 9 | 776 | > 10 | > 2 | 4.26 | – |
| Clc1cccc2c1CC2CCCN1CCN(c2cccc3c2OCCO3)CC1 (stereo not given) | 0.63 | 60 | 3.72 | 40 | 15 | 1100 | > 10 | > 15.8 | 3.09 | – |
| c1ccc2c(c1)CC2CCCN1CCN(c2cccc3c2OCCCO3)CC1 (stereo not given) | 0.16 | 85 | 0.794 | – | 21 | 617 | > 2.5 | > 15.6 | 0.27 | – |
| C1=C(CCN2CCN(c3cccc4c3OCCO4)CC2)c2ccccc2CC1 | 0.63 | 100 | 2 | > 40 | 14 | 229 | > 40 | > 63.5 | 0.4 | – |
| c1ccc2c(c1)CC2CCCN1CCN(c2cccc3c2OCCO3)CC1 (stereo not given) | 0.16 | 75 | 0.447 | 1.7 | 100 | 646 | 10 | 62.5 | 0.18 | – |
| c1ccc2c(c1)CC2CN1CCN(c2cccc3c2OCCO3)CC1 (stereo not given) | 0.63 | 85 | 1.78 | > 40 | 100 | 214 | 10 | 15.8 | 0.67 | – |
| c1ccc2c(c1)CCCC2CCN1CCN(c2cccc3c2OCCO3)CC1 (stereo not given) | 0.16 | 70 | 2.75 | 40 | 8 | 708 | > 2.5 | > 15.6 | 0.4 | – |
| COc1cc2nc(N3CCN(C(=O)c4ccco4)CC3)nc(N)c2cc1OC | – | – | – | > 10 | – | – | – | – | – | – |
| c1ccc2c(c1)CC(CCN1CCN(c3cccc4c3OCCO4)CC1)C2 | 0.16 | 100 | – | 5.9 | 50 | 692 | 10 | 62.5 | 0.27 | – |
| c1cc2c(c(N3CCNCC3)c1)OCCO2 [ELTOPRAZINE] | > 40 | 0 | – | – | 100 | – | 2.5 | < 0.06 | > 40 | – |
| C1=C(CCN2CCN(c3cccc4c3OCCO4)CC2)c2ccccc2C1 | 0.63 | 94 | 0.794 | > 40 | 21 | 251 | > 2.5 | > 4 | 0.45 | – |
| COc1ccccc1N1CCN(CCN2C(=O)CC3(CCCC3)CC2=O)CC1 [BMY-7378] | 1.25 | 64 | – | 0.65 | 53 | > 10000 | 2.5 | – | 1.6 | 17.4 |
| COc1cc2c(cc1OC)C(CCN1CCN(c3cccc4c3OCCO4)CC1)C2 (stereo not given) | 1.25 | 96 | 3.16 | > 40 | 4 | 794 | > 40 | > 32 | 1.41 | – |
| COc1ccc2c(c1)C(CCN1CCN(c3cccc4c3OCCO4)CC1)C2 (stereo not given) | 0.63 | 95 | 1.26 | > 40 | 35 | 316 | 10 | 15.8 | 0.48 | – |
| c1ccc2c(c1)CC(CN1CCN(c3cccc4c3OCCO4)CC1)C2 | 0.63 | 87 | 2.82 | > 40 | 0 | 490 | > 10 | > 15.8 | 0.55 | – |
| c1ccc2c(c1)CC2CN1CCN(c2cccc3c2OCCCO3)CC1 (stereo not given) | 0.63 | 91 | 7.94 | > 40 | 76 | – | > 10 | > 15.8 | 0.32 | – |
| c1ccc2c(c1)CCC2CCCN1CCN(c2cccc3c2OCCO3)CC1 (stereo not given) | 0.16 | 81 | 0.617 | > 40 | 100 | 204 | 10 | 62.5 | 0.29 | – |
| C1=C(CCN2CCN(c3cccc4c3OCCO4)CC2)c2ccccc2CCC1 | 2.5 | 55 | 3.16 | 40 | 33 | 380 | > 40 | > 16 | 5.02 | – |
| c1ccc2c(c1)CC2CN1CCN(c2cccc3ccoc23)CC1 (stereo not given) | 2.5 | 96 | 7.94 | – | 15 | 912 | > 10 | > 4 | 1.12 | – |
| C1=C(CCN2CCN(c3cccc4c3OCCO4)CC2)Cc2ccccc21 | 0.31 | 81 | 0.537 | – | 76 | 933 | 10 | 32.2 | 0.36 | – |
| Fc1cccc2c1CC2CN1CCN(c2cccc3c2OCCO3)CC1 (stereo not given) | 0.63 | 61 | 1.78 | > 40 | 19 | 316 | > 10 | > 15.8 | 2.51 | – |
